Source: PubChem BioAssay (several laboratories)
CSN inh – blocks human CSN-mediated cullin deneddylation; inhibition, % at 12.5 µM; Q92905; AID 651999; Purified CSN, SCF-Nedd8-OG deneddylation, fluorescence polarization; 0.38% of 360,000 active;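 active = pattern-corrected inhibition above about 35%, with an unprinted fluorescence ratio check between 0.5 and 1.5, limit read from the data, passing the limit was not always enough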
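Assay system: purified human Csn5 enzyme expressed in HEK293T cells; Input: 0.24 nM Csn5 enzyme, final concentration; Reagent: 10 nM SCFSkp2-Nedd8OG; Compound dosing: 12.5 µM single point; Times: reaction 90 min, room temperature; Technique: fluorescence polarization readout.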
ATG4B inhibitor – ATG4B (human) cysteine protease inhibition; Q9Y4P1; 0.51% of 340,000 active; AID 504462; inhibition, % at 8.33 µM; ATG4B cleavage of LC3-PLA2, NBD-HPC fluorescence, 1 h; in the data active = inhibition above about 40%
Target sequence (Q9Y4P1 whole entry, looked up): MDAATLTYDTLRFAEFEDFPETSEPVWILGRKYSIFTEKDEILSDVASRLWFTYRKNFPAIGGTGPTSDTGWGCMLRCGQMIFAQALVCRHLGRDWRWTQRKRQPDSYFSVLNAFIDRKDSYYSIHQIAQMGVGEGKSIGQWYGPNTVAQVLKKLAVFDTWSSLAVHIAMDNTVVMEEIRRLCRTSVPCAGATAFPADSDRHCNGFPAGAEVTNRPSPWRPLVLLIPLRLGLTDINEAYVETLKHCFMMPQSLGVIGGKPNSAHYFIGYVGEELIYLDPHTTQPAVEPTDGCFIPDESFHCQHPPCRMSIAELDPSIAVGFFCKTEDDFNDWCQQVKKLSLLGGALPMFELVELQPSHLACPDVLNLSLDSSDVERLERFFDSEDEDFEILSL
UHRF1 binding – UHRF1 methyl-DNA binding inhibition; UHRF1 binding to methylated oligo, TR-FRET; inhibition, % at 4.4 µM; 0.75% of 370,000 active; in the data active = inhibition above about 21%;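 note: UHRF1 SRA domain binding a hemimethylated CpG hairpin DNA probe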
LEDGF integ inh – blocks HIV-1 LEDGF/p75-dependent DNA integration; TR-FRET IN-LEDGF/p75 DNA integration, Eu/Cy5; inhibition, % at 3.7 µM; 0.64% of 370,000 active; AID 743269;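 active = inhibition above the screen-wide mean plus 3 SD, cut at about 13% in these data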;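 note: signal is the Cy5 over europium emission ratio at 671 and 618 nm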
rCAG RNA binder – r(CAG) repeat RNA binding. inhibition, % at 3 µM. 1.3% of 370,000 active. TO-PRO-1 dye displacement fluorescence;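 active = inhibition above the plate cutoff, the mean of all test compounds on that plate plus 3 SD, cut at about 35% in these data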;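 note: higher means more dye released from RNA so lower well fluorescence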
MBD2 inh – inhibitors of human MBD2 binding to methylated oligonucleotide; TR-FRET; inhibition, % at 4.4 µM; 0.31% of 370,000 active; in the data active = inhibition above about 13%
rCAG binder conf – r(CAG) RNA repeat binding, confirmation; inhibition, % at 3 µM; shares compounds with rCAG RNA binder; AID 652065; TO-PRO-1 dye displacement fluorescence; 70% of 4,300 active;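 active = inhibition above a per-plate cutoff, the mean inhibition of sample wells plus 3 SD, cut at about 35% in these data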;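 note: loss of TO-PRO-1 fluorescence as compound displaces dye from 1x1 AA loop RNA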
dCAG dye counter – DNA CAG dye complex inhibition counter-screen; shares compounds with rCAG RNA binder; d(CAG) DNA oligo TO-PRO-1 dye displacement, fluorescence; inhibition, % at 3 µM; 94% of 4,300 active;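 active = inhibition above its plate's cutoff, the mean test-well inhibition plus 3 SD, cut at about 4.8% in these data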;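 note: hits displace the dye from DNA and so lower well fluorescence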
CSN5 deneddyl – Csn5 (human) deneddylation inhibition, single-concentration validation; shares compounds with CSN inh; Csn5 deneddylation of SCF-Nedd8OG, fluorescence polarization, 90 min; inhibition, % at 16.6 µM; 62% of 540 active; AID 720654; in the data active = inhibition above about 50%
MMP-2 counter – counter-screen for CSN deneddylation inhibitors: human MMP-2 inhibition; shares compounds with CSN inh; recombinant MMP-2, FRET substrate fluorescence, 60 min; inhibition, % at 16.6 µM; 33% of 540 active; AID 720655;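 active = corrected plate-normalized z-score of 5 or more, or -5 or less, or inhibition of 15% or more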
Thrombin counter – thrombin (bovine) inhibition, counter-screen for CSN hits | AID 720656 | bovine thrombin cleavage of Ub4-pepOG, fluorescence polarization | inhibition, % at 16.6 µM | shares compounds with CSN inh | 49% of 540 active;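 active = inhibition at or above a set limit, with a fluorescence interference ratio between 0.5 and a set maximum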
Numbers stand for hits. Sampled rows, rich in hits. Any-hit rate of the full collection: about 3.1%.

`Cc1ccc(NC(=O)CN(C)C(=O)c2cc(-c3ccco3)nc3ccccc23)cc1` gave CSN inh 51, ATG4B inhibitor inactive, UHRF1 binding inactive, LEDGF integ inh inactive, rCAG RNA binder 35, MBD2 inh inactive, rCAG binder conf inactive, dCAG dye counter 8.7, MMP-2 counter inactive and Thrombin counter inactive.
Cc1ccc(S(=O)(=O)/N=C2/NC(=O)/C(=C/c3cc([N+](=O)[O-])ccc3O)S2)cc1 was read as CSN inh 55, ATG4B inhibitor inactive, UHRF1 binding inactive, LEDGF integ inh inactive, rCAG RNA binder 88, MBD2 inh inactive, rCAG binder conf 67, dCAG dye counter 25, CSN5 deneddyl 53, MMP-2 counter -44 and Thrombin counter 31.
Screening O=C(OCCCCSc1nnc(-c2cccc3ccccc23)o1)c1ccc(F)cc1 returned UHRF1 binding inactive, LEDGF integ inh inactive and MBD2 inh inactive.
For Nc1[nH]c2cc([N+](=O)[O-])ccc2c1-c1ccccn1 the results were CSN inh 64, ATG4B inhibitor inactive, UHRF1 binding inactive, LEDGF integ inh inactive, rCAG RNA binder 41, MBD2 inh inactive, rCAG binder conf inactive, dCAG dye counter 19, CSN5 deneddyl inactive, MMP-2 counter inactive and Thrombin counter 44.
Screening COc1cc(/C=C2\SC(=S)N(Nc3ncc(C(F)(F)F)cc3Cl)C2=O)ccc1O returned CSN inh 67, ATG4B inhibitor inactive, UHRF1 binding inactive, LEDGF integ inh inactive, rCAG RNA binder 53, MBD2 inh inactive, rCAG binder conf 63, dCAG dye counter 32, CSN5 deneddyl 78, MMP-2 counter inactive and Thrombin counter 61.
O=C(CCN1C(=O)/C(=C\c2ccco2)SC1=S)Nc1ccc(C(=O)O)c(O)c1 was read as CSN inh 57, ATG4B inhibitor inactive, UHRF1 binding 62, LEDGF integ inh 70, rCAG RNA binder 86, MBD2 inh inactive, rCAG binder conf 79, dCAG dye counter 37, CSN5 deneddyl 72, MMP-2 counter inactive and Thrombin counter inactive.
O=C(O)CCCCCN1C(=O)/C(=C/c2cn(-c3ccccc3)nc2-c2cccs2)SC1=S was read as CSN inh 92, ATG4B inhibitor inactive, UHRF1 binding inactive, LEDGF integ inh inactive, rCAG RNA binder 57, MBD2 inh inactive, rCAG binder conf 69, dCAG dye counter 39, CSN5 deneddyl 82, MMP-2 counter inactive and Thrombin counter 22.
`O=[N+]([O-])c1ccc(N/N=C/c2c[nH]c3ccccc23)cc1` gave CSN inh 57, ATG4B inhibitor inactive, UHRF1 binding inactive, LEDGF integ inh inactive, rCAG RNA binder 56, MBD2 inh inactive, rCAG binder conf inactive, dCAG dye counter 20, CSN5 deneddyl 56, MMP-2 counter inactive and Thrombin counter 57.
COc1cc(/C=C2/C(=O)NN(c3ccc(Cl)cc3)C2=O)cc(Br)c1O was read as CSN inh 45, ATG4B inhibitor inactive, UHRF1 binding inactive, LEDGF integ inh inactive, rCAG RNA binder 46, MBD2 inh inactive, rCAG binder conf inactive, dCAG dye counter 8.9, CSN5 deneddyl inactive, MMP-2 counter inactive and Thrombin counter 23.
Screening COC(=O)[C@]12C[C@H](CC(=O)N3CCCC3)C(=O)N(Cc3ccco3)C1=C[C@H](COCc1ccccc1)O[C@@H]2C returned UHRF1 binding inactive, LEDGF integ inh inactive, rCAG RNA binder inactive and MBD2 inh inactive.
N#CC1=C2SCN(Cc3ccco3)CN2C(=O)CC1c1ccccc1F (stereo unspecified) was read as CSN inh inactive and ATG4B inhibitor inactive.
`O=C(NCCc1c[nH]c2ccccc12)OCc1cn(-c2cccc(Cl)c2)nn1` gave UHRF1 binding inactive, LEDGF integ inh inactive, rCAG RNA binder inactive and MBD2 inh inactive.
`CC(=O)NNC(=O)CN1C(=O)/C(=C/c2ccccc2)SC1=S` gave CSN inh inactive, ATG4B inhibitor inactive, UHRF1 binding inactive, LEDGF integ inh inactive, rCAG RNA binder inactive and MBD2 inh inactive.
For COc1ccc(C(=O)N(CN2CCCC2=O)c2ccc(C)cc2)cc1 the results were CSN inh inactive, ATG4B inhibitor inactive, UHRF1 binding inactive, LEDGF integ inh inactive, rCAG RNA binder inactive and MBD2 inh inactive.
For O=C(O)c1cccc(-c2ccc(/C=N/Nc3ccc([N+](=O)[O-])cc3)o2)c1 the results were CSN inh 93, ATG4B inhibitor inactive, UHRF1 binding inactive, LEDGF integ inh inactive, rCAG RNA binder 59, MBD2 inh inactive, rCAG binder conf 49, dCAG dye counter 15, CSN5 deneddyl 51, MMP-2 counter inactive and Thrombin counter inactive.
Screening CCCCn1c(NC(=O)c2ccccc2Cl)c(C#N)c2nc3ccccc3nc21 returned CSN inh 59, ATG4B inhibitor inactive, UHRF1 binding inactive, LEDGF integ inh inactive, rCAG RNA binder 91, MBD2 inh inactive, rCAG binder conf 85, dCAG dye counter 58, CSN5 deneddyl 98, MMP-2 counter inactive and Thrombin counter inactive.
`Cc1c2ccncc2cc2c1[nH]c1ccccc12` gave CSN inh inactive, ATG4B inhibitor inactive, UHRF1 binding inactive, LEDGF integ inh inactive, rCAG RNA binder inactive and MBD2 inh inactive.
Cn1c(C(=O)N2CCOCC2)cc2c(=O)n3ccccc3nc21 was read as CSN inh inactive, ATG4B inhibitor inactive, UHRF1 binding inactive, LEDGF integ inh inactive, rCAG RNA binder inactive and MBD2 inh inactive.
Cc1ccc(NC(=O)CN2C(=O)S/C(=C/c3ccc(-c4cc(C(=O)O)ccc4C)o3)C2=O)cc1C was read as CSN inh 64, ATG4B inhibitor inactive, UHRF1 binding 33, LEDGF integ inh inactive, rCAG RNA binder 46, MBD2 inh inactive, rCAG binder conf 91, dCAG dye counter 74, CSN5 deneddyl 76, MMP-2 counter 18 and Thrombin counter inactive.
